Assay results from PMC11170706 (ACS Omega, 2024).

Tests used:
[1] = test system: OSCC cell line SAS; test: MTT cell proliferation assay, SAS cells; type: cell-based, human; conditions: for IC50: Homo sapiens, 72 h, read-out: IC50 value (μM) SAS; for Selectivity index (SI) IC50 (HaCaT)/IC50 (SAS): ratio of IC50 in HaCaT to IC50 in SAS
[2] = test system: human normal cell line HaCaT; test: MTT cell proliferation assay, HaCaT cells; type: cell-based; conditions: 72 h, read-out: IC50 value (μM) HaCaT
In short: (§1)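 Human lines kept in DMEM with 10% FBS and 1% Pen-Strep at 37 °C, 5% CO2. 2 × 10^3 cells/well were seeded, grown 24 h, then exposed to test compound for 72 h (SAS and T.Tn: 0, 5, 10, 25, 50, 100 μM; HaCaT: 0, 10, 25, 50, 75, 100 μM). MTT (5 mg/mL stock) was added for 2 h, formazan dissolved in DMSO, and A570 read. Percentage proliferation was taken relative to untreated control. IC50 was read where the dose–response curve crosses 50%.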

[3] = test system: SAS cells; test: PI-RNase-based cell-cycle analysis; set-up: species or system human; conditions: 24 h, AA2 1-10 μM, AA3 5-20 μM, PI-RNase flow cytometry
In short: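 SAS cells were seeded at 2 × 10^5 per well, grown 24 h, then treated 24 h with test compound. Cells were trypsinized, PBS-washed and fixed overnight in 75% ethanol at −20 °C. They were stained with PI-RNase for 20 min in the dark and analysed by flow cytometry for the percentage of cells in each cycle phase.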

[4] = test system: SAS cells; test: PI-based flow cytometric analysis of cell death; set-up: species or system human; conditions: 48 h, PI staining
In short: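 After 24 h attachment, 2 × 10^5 SAS cells per well received test compound for 48 h. Floating cells from the medium were pooled with trypsinized cells and washed three times in PBS. The unfixed cells were resuspended in PBS with PI and analysed by flow cytometry, with percentage of dead cells recorded.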

[5] = test system: SAS cells; test: Annexin V-based flow cytometric analysis of apoptosis; type: cell-based, human; conditions: 48 h
In short: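 SAS cells were seeded at 2 × 10^5 per well, grown 24 h, then exposed to test compound for 48 h. Medium-borne and trypsinized cells were collected and washed three times in PBS. They were labelled with annexin V for 20 min, then PI for 10 min, and analysed by flow cytometry. Apoptosis was computed from quadrants Q2+Q4.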

[6] = test system: Bcl-2, caspases, COX-2, MMP-9, survivin, VEGF, Akt/mTOR and STAT-3 in SAS cells; test: Western blot analysis of proteins involved in OSCC; type: cell-based, human; conditions: 24 h, AA2 2.5, 5, 10 μM, AA3 10, 15, 20 μM
In short: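 SAS cells were seeded at 4 × 10^5 per well, attached 24 h, then treated 24 h with test compound (0–20 μM). Lysis buffer: 20 mM HEPES, 250 mM NaCl, 2 mM EDTA, 0.1% Triton X-100, 1 mM DTT, protease inhibitors. Protein was quantified by Bradford and equal amounts run on 12% SDS-PAGE, then transferred to nitrocellulose. Blocking was 5% milk, primary antibody overnight at 4 °C, HRP secondary 2 h, ECL detection. α-Tubulin served as loading control.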

[7] = test system: esophageal cancer cell line T.Tn; test: MTT cell proliferation assay, T.Tn cells; type: cell-based; conditions: Homo sapiens, 72 h, read-out: IC50 value (μM) T.Tn
In short: as §1

[8] = test system: SAS cells; test: Wound-healing scratch assay; type: cell-based, human; conditions: 24 h
In short: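 SAS cells were seeded at 6 × 10^5 per well and grown to a monolayer. Cells were serum-starved in DMEM for 6 h to block proliferation, then scratched with a pipette tip and PBS-washed. Test compound was added and wounds were imaged at 0 and 24 h. Percentage wound area remaining is reported as mean ± SD, Student's t test, p < 0.05.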

[9] = test system: SAS cells; test: Colony formation; type: cell-based, human; conditions: for inhibition at 10 µM: read-out: inhibition/reduction of colony formation
In short: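 SAS cells were seeded at 2 × 10^3 per well and attached for 24 h. Test compound (1–20 μM range) was given for 24 h, then replaced with fresh medium for 10 days of growth. Colonies were washed in PBS, fixed in 70% ethanol for 4 h at −20 °C, stained with 0.01% crystal violet and counted. Plating efficiency = colonies/cells plated × 100. Survival fraction = PE treated/PE control.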

SMILES	IC50 [1]	Selectivity index (SI) IC50 (HaCaT)/IC50 (SAS) [1]	IC50 [2]	effect on cell-cycle progression [3]	apoptosis (percentage of apoptotic cells) ([5]; 5 μM)	apoptosis (percentage of apoptotic cells) ([5]; 10 μM)	effect on Akt/mTOR and STAT-3 signaling pathways [6]	effect on Bcl-2 expression [6]	effect on caspase-3 and caspase-9 [6]	IC50 [7]	wound area (initial gap) remaining ([8]; 5 μM)	wound area (initial gap) remaining ([8]; 10 μM)	inhibition at 10 µM ([9]; Homo sapiens)	also measured
O=c1[nH]cc(F)c(=O)[nH]1 [5-FU, 5-fluorouracil, reference compound]	3 µM	1.3	4 µM	–	–	–	–	–	–	–	–	–	–	–
CC(C)=CCc1c(-c2cc(O)c(O)cc2O)oc2c3c(cc(O)c2c1=O)OC(C)(C)C=C3 [AA2, artonin E]	6 µM	12	72 µM	arrest of these cells in the S-phase	18%	22%	inhibition of the Akt/mTOR and STAT-3 signaling pathways	downregulation of Bcl-2	activation of caspase-3 and caspase-9 in a dose-dependent manner	8 µM	over 60%	over 75%	> 90%	cell death ([4]; 10 μM): more than 80%; apoptosis (percentage of apoptotic cells) ([5]; 2.5 μM): 8%; wound area (initial gap) remaining ([8]; 1 μM): approximately 25%; wound area (initial gap) remaining ([8]; 2.5 μM): 40%; inhibition at 5 µM ([9]; Homo sapiens, read-out: inhibition of colony formation): > 90%; reduction of colony formation ([9]; SAS cells, 2.5 μM, 24 h treatment, 10 days culture): over 50%
C=C(C)[C@H]1Cc2c(oc3c4c(cc(O)c3c2=O)OC(C)(C)C=C4)-c2c(O)cc(O)c(O)c21 [AA3, artobiloxanthone]	11 µM	6.4	70 µM	arrest of these cells in the S-phase	8%	18%	inhibition of the Akt/mTOR and STAT-3 signaling pathways	downregulation of Bcl-2	activation of caspase-3 and caspase-9 in a dose-dependent manner	22 µM	over 45%	over 60%	> 80%	cell death ([4]; 20 μM): approximately 8%; apoptosis (percentage of apoptotic cells) ([5]; 15 μM): 26%; apoptosis (percentage of apoptotic cells) ([5]; 20 μM): 30%; wound area (initial gap) remaining ([8]; 15 μM): over 65%; wound area (initial gap) remaining ([8]; 20 μM): 90%
